The species named for assay [1] is Cavia porcellus. In words: The compound was evaluated for the antagonistic activity against DAGO (mu-receptor) in guinea pig ileum. It is filed as functional.
The target in assay [2] is Kappa-type opioid receptor (Cavia porcellus, UniProt P41144). In words: Compound was evaluated for the inhibition of [3H]bremazocine binding to Opioid receptor kappa 1 in guinea pig cerebellum membrane homogenates. The assay is classed as cell membranes. The method in brief: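 Guinea pig cerebellum crude membranes were incubated with [3H]bremazocine (0.5 nM) at 25 °C for 60 min with peptidase inhibitors. Values are the mean ± SEM of at least three independent observations.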
Kappa-type opioid receptor (Cavia porcellus, UniProt P41144), sequence (P41144 whole entry): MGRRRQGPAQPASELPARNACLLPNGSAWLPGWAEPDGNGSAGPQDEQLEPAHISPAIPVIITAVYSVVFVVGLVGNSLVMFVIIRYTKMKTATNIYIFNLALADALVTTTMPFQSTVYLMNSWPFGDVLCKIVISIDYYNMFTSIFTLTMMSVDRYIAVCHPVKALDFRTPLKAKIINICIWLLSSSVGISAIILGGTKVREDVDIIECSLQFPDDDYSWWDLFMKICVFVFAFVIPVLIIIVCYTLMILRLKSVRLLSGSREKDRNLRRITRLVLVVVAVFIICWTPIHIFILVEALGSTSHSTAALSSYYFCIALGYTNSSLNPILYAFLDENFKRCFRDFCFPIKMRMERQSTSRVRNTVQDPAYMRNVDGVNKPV

The target in assay [3] is T1, Kappa-type opioid receptor (Homo sapiens, UniProt P41145). In words: Compound was evaluated for the agonistic activity against Opioid receptor kappa 1 in rabbit vas deferens. It is filed as functional, Oryctolagus cuniculus. The settings on record: target entry is the homologue from another species. The method in brief: (§1)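 Isolated organs (guinea pig ileum myenteric plexus-longitudinal muscle, hamster vas deferens, rabbit vas deferens) were electrically stimulated, and inhibition of the evoked twitch contractions was recorded. The bath held a peptidase inhibitor mixture. Peptides were tested up to 10 μM.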
T1 sequence (P41145 whole entry): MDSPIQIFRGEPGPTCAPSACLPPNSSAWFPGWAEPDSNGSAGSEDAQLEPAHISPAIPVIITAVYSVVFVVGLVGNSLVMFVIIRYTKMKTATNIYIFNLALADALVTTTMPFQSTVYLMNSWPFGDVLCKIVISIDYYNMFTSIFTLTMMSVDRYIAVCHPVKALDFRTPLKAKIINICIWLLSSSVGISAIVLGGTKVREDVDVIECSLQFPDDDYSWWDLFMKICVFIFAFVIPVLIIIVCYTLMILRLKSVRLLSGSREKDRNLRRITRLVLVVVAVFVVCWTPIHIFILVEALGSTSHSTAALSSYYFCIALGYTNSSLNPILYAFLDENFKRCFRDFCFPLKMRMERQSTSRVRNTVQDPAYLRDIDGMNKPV

For assay [4], the target named is Delta-type opioid receptor (Rattus norvegicus, UniProt P33533). In words: Compound was evaluated for the inhibition of [3H]DSLET([[3H]D-Ser2,Leu5,Thr6]enkephalin binding to Opioid receptor delta 1 in rat brain homogenates. It is filed as tissue-based.
Delta-type opioid receptor (Rattus norvegicus, UniProt P33533), sequence (P33533 whole entry): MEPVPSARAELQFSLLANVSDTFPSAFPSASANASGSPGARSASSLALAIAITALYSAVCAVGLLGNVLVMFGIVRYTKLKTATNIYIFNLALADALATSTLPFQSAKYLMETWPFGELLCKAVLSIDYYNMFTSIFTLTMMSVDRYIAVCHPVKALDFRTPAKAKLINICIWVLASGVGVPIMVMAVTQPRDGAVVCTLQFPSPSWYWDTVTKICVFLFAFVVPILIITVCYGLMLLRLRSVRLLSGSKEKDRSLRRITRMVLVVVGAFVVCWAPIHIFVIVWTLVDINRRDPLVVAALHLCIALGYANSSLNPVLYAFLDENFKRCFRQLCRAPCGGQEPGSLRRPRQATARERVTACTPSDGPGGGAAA
Assay [5] has as its target Delta-type opioid receptor (Rattus norvegicus) (UniProt P33533). In words: Hill coefficient value was measured against delta sites in rat brain homogenates. The assay is classed as tissue-based.
In assay [6] the target is Mu-type opioid receptor (Rattus norvegicus) (UniProt P33535). In words: Hill coefficient value was measured against mu sites in rat brain homogenates. The assay is classed as tissue-based.
Mu-type opioid receptor (Rattus norvegicus), sequence (P33535 whole entry): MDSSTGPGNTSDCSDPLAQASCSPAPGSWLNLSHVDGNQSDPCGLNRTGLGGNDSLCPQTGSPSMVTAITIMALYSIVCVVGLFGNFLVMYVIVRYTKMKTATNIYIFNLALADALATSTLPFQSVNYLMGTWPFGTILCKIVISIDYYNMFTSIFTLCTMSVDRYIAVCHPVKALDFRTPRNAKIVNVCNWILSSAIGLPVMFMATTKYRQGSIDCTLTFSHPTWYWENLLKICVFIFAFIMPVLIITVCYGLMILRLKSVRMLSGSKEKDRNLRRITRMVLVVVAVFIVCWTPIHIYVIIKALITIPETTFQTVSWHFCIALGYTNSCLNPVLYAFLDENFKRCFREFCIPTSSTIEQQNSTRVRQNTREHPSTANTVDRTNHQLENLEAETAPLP
Assay [7] concerns the target Kappa-type opioid receptor (Cavia porcellus) (UniProt P41144). In words: Hill coefficient value was measured against Opioid receptor kappa 1 in guinea pig cerebellum membrane homogenates. The assay is classed as cell membranes.
The target of assay [8] is Mu-type opioid receptor (Cavia porcellus, UniProt P97266). In words: Compound was evaluated for the agonistic activity against Opioid receptor mu 1 in guinea pig ileum. It is filed as functional, tissue-based. The method in brief:
as §1

For a further assay, the species on record is Oryctolagus cuniculus. In words: The compound was evaluated for the antagonistic activity in rabbit vas deferens. It is filed as functional. The method in brief: (§2)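 Isolated electrically stimulated organ (guinea pig ileum myenteric plexus-longitudinal muscle; rabbit vas deferens), run with a peptidase-inhibitor mixture, twitch contractions recorded. In the antagonism test, the peptide concentration was set to depress the twitch by 20-40%. Analogue tested up to 10 μM. Ke is the concentration reducing the effect of a double dynorphin A dose to that of a single dose. Mean ± SEM of at least four independent measurements.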

Assay [9] deals with Delta-type opioid receptor. In words: Receptor selectivity index is the ratio of the apparent KI at delta opioid receptor over the apparent KI at the highest affinity site. The method in brief:
(§3)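 RSI is the apparent KI at the given site divided by the apparent KI at the highest-affinity site. KI values come from [3H]DAGO (μ) and [3H]DSLET (δ) binding in rat brain membranes and [3H]bremazocine (κ) binding in guinea pig cerebellum membranes, all at 25 °C with peptidase inhibitors.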

Assay [10] deals with T1, Kappa-type opioid receptor. In words: Receptor selectivity index is the ratio of the apparent KI at kappa opioid receptor over the apparent KI at the highest affinity site. The gist of the method:
as §3

The target of assay [11] is Mu-type opioid receptor (Rattus norvegicus, UniProt P33535). In words: Compound was evaluated for the inhibition of [3H]DAGO([[3H]D-Ala,MePhe4,Glyol5]enkephalin) binding to mu sites in rat brain homogenates. The assay is classed as tissue-based.
Mu-type opioid receptor (Rattus norvegicus, UniProt P33535), sequence (P33535 whole entry): as above
Assay [12] is filed under the species Cavia porcellus. In words: The compound was evaluated for the antagonistic activity against dynorphin A in guinea pig ileum. The assay is classed as functional. The method in brief: as §2
Another assay deals with Cricetinae gen. sp. In words: The compound was evaluated for the antagonistic activity in hamster vas deferens. It is filed as functional, Cricetulus griseus. The method in brief: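 Agonist concentration chosen to depress twitch height by 20-40%. Ke is the peptide concentration that reduces the effect of a double agonist dose to that of a single dose. Peptide tested up to 10 μM. At least four independent measurements.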

From ChEMBL document CHEMBL1123230, “Synthesis and biological activities of dynorphin A analogues with opioid antagonist properties” (J Med Chem, 1986) come the findings set out here.

What is called Ki is the equilibrium dissociation constant of an inhibitor or competing ligand from its target. A low value points to tighter binding. As usually defined, the IC50 is the midpoint of a concentration-inhibition curve. The term Hill coefficient denotes a measure of the steepness of the concentration-response curve.

Delta-type opioid receptor (Rattus norvegicus), sequence (P33533 whole entry): as the sequence (P33533 whole entry) above
Kappa-type opioid receptor (Cavia porcellus), sequence (P41144 whole entry): as the sequence (P41144 whole entry) above
Mu-type opioid receptor (Cavia porcellus, UniProt P97266), sequence (P97266 whole entry): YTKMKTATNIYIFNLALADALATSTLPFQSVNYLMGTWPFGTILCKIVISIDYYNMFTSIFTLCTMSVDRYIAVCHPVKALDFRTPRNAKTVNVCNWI

For the molecule `NCCCC[C@H](NC(=O)[C@H]1CCCN1C(=O)[C@H](CCCN=C(N)N)NC(=O)[C@@H](Cc1c[nH]c2ccccc12)NC(=O)[C@H](CCCN=C(N)N)NC(=O)[C@H](CCCN=C(N)N)NC(=O)[C@@H](Cc1c[nH]c2ccccc12)NC(=O)[C@H](Cc1ccccc1)NC(=O)CNC(=O)CNC(=O)[C@@H](N)Cc1ccc(O)cc1)C(=O)O`, the Ke in the assay filed under Cavia porcellus [1] turned out to be 13.9 nM; in the assay listed under Oryctolagus cuniculus, 199 nM. Also, the Ki came to 20.6 nM in [2], 303 nM in assay [4] and 20.3 nM on Mu-type opioid receptor [11]. Also, the IC50 in [3] was over 10000 nM; on Mu-type opioid receptor [8], 69 nM. Besides, the Hill coefficient came out at 0.9 in [5], 1.23 in [6] and 0.96 in [7]. The Ratio is 15 in [9] and 1 in [10].

As to `CC[C@H](C)[C@H](NC(=O)[C@H](CCCNC(=N)N)NC(=O)[C@H](CCCNC(=N)N)NC(=O)[C@H](CC(C)C)NC(=O)[C@H](Cc1ccccc1)NC(=O)CNC(=O)CNC(=O)[C@@H](N)Cc1ccc(O)cc1)C(=O)N[C@@H](CCCNC(=N)N)C(=O)N1CCC[C@H]1C(=O)N[C@@H](CCCCN)C(=O)N[C@@H](CC(C)C)C(=O)N[C@@H](CCCCN)C(=O)N[C@@H](Cc1c[nH]c2ccccc12)C(=O)N[C@@H](CC(=O)O)C(=O)N[C@@H](CC(N)=O)C(=O)N[C@@H](CCC(N)=O)C(=O)O`, the Ki in [2] worked out at 0.23 nM.

`CC[C@H](C)[C@H](NC(=O)[C@H](CCCN=C(N)N)NC(=O)[C@H](CCCN=C(N)N)NC(=O)[C@H](CC(C)C)NC(=O)[C@H](Cc1ccccc1)NC(=O)CNC(=O)CNC(=O)[C@@H](N)Cc1ccc(O)cc1)C(=O)N[C@@H](CCCN=C(N)N)C(=O)N1CCC[C@H]1C(=O)N[C@@H](CCCCN)C(=O)N[C@@H](CC(C)C)C(=O)N[C@@H](CCCCN)C(=O)N[C@@H](Cc1c[nH]c2ccccc12)C(=O)N[C@@H](CC(=O)O)C(=O)N[C@@H](CC(N)=O)C(=O)N[C@@H](CCC(=O)O)C(=O)O` showed a Hill coefficient in assay [7] of 0.79.

The molecule `CC[C@H](C)[C@H](NC(=O)[C@H](CCCNC(=N)N)NC(=O)[C@H](CCCNC(=N)N)NC(=O)[C@H](CC(C)C)NC(=O)[C@H](Cc1ccccc1)NC(=O)CNC(=O)CNC(=O)[C@@H](N)Cc1ccc(O)cc1)C(=O)N[C@@H](CCCNC(=N)N)C(=O)N1CCC[C@H]1C(=O)N[C@@H](CCCCN)C(=O)O` [DYNORPHIN A (1-11)] displayed an IC50 in assay [3] of 13.1 nM. This lies in the double-digit nanomolar range.

Consider `CC(C)C[C@H](NC(=O)[C@@H](Cc1c[nH]c2ccccc12)NC(=O)CNC(=O)[C@@H](Cc1c[nH]c2ccccc12)NC(=O)[C@@H](N)Cc1ccc(O)cc1)C(=O)N[C@@H](CCCN=C(N)N)C(=O)N[C@@H](CCCN=C(N)N)C(=O)N[C@H](Cc1c[nH]c2ccccc12)C(=O)N[C@@H](CCCN=C(N)N)C(=O)N1CCC[C@@H]1C(=O)N[C@@H](CCCCN)C(=O)O`, for which the Ke in the assay filed under Cavia porcellus [1] is 83 nM; in the assay filed under Cavia porcellus [12], 61 nM; in the assay filed under Oryctolagus cuniculus, 293 nM. The Ki in assay [2] was 23.8 nM; in [4] it was 134 nM; at Mu-type opioid receptor [11], 51.5 nM. Also, the IC50 (in assay [3]; at Mu-type opioid receptor [8]) was over 10000 nM throughout. The Hill coefficient in [5] was determined as 0.86; in assay [6] it was 0.89; in assay [7], 0.85. For the same molecule, the Ratio came to 5.6 in assay [9] and 1 in [10].

Turning to `CC(C)C[C@H](NC(=O)[C@@H](Cc1c[nH]c2ccccc12)NC(=O)CNC(=O)CNC(=O)[C@@H](N)Cc1ccc(O)cc1)C(=O)N[C@@H](CCCN=C(N)N)C(=O)N[C@@H](CCCN=C(N)N)C(=O)N[C@H](Cc1c[nH]c2ccccc12)C(=O)N[C@@H](CCCN=C(N)N)C(=O)N1CCC[C@@H]1C(=O)N[C@@H](CCCCN)C(=O)O`, the Ke in the assay filed under Cavia porcellus [1] is 249 nM; in the assay listed under Cavia porcellus [12], 606 nM; in the assay listed under Oryctolagus cuniculus it was 1432 nM. Moreover, the values for the Ki (in assay [2]; in assay [4]; on Mu-type opioid receptor [11]) were 73 nM, 631 nM and 142 nM, respectively. Also, the IC50 (in assay [3]; on Mu-type opioid receptor [8]) was over 10000 nM each time. The Hill coefficient stood at 0.92 in assay [5], 1.06 in assay [6] and 0.85 in [7]. For the same molecule, the Ratio turned out to be 8.6 in assay [9] and 1 in assay [10].

With `CC(C)C[C@H](NC(=O)[C@H](Cc1ccccc1)NC(=O)[C@@H](Cc1c[nH]c2ccccc12)NC(=O)CNC(=O)[C@@H](N)Cc1ccc(O)cc1)C(=O)N[C@@H](CCCN=C(N)N)C(=O)N[C@@H](CCCN=C(N)N)C(=O)N[C@H](Cc1c[nH]c2ccccc12)C(=O)N[C@@H](CCCN=C(N)N)C(=O)N1CCC[C@@H]1C(=O)N[C@@H](CCCCN)C(=O)O`, the Ke in the assay listed under Cavia porcellus [1] came out at 40.5 nM; in the assay filed under Cavia porcellus [12], 10.3 nM; in the assay with Cricetinae gen. sp., 1127 nM; in the assay listed under Oryctolagus cuniculus, 1127 nM. The Ki was 19.6 nM in assay [2], 1040 nM in assay [4] and 327 nM on Mu-type opioid receptor [11]. The IC50 in [3] was over 10000 nM; at Mu-type opioid receptor [8], 222 nM. Besides, the results for the Hill coefficient in assay [5], in assay [6] and in assay [7] were 1.07, 1.31 and 1.03, respectively. The values for the Ratio in assay [9] and in assay [10] were 53 and 1, respectively.

With `CC(C)C[C@H](NC(=O)[C@H](Cc1ccccc1)NC(=O)CNC(=O)[C@@H](Cc1c[nH]c2ccccc12)NC(=O)[C@@H](N)Cc1ccc(O)cc1)C(=O)N[C@@H](CCCN=C(N)N)C(=O)N[C@@H](CCCN=C(N)N)C(=O)N[C@H](Cc1c[nH]c2ccccc12)C(=O)N[C@@H](CCCN=C(N)N)C(=O)N1CCC[C@@H]1C(=O)N[C@@H](CCCCN)C(=O)O`, the Ke was found to be 206 nM in the assay listed under Cavia porcellus [12] and 433 nM in the assay listed under Oryctolagus cuniculus. In addition, the Ki in [2] was found to be 153 nM; in [4] it was 561 nM; on Mu-type opioid receptor [11], 103 nM. Also, the IC50 is over 10000 nM in assay [3] and 8890 nM at Mu-type opioid receptor [8]. The Hill coefficient in assay [5] amounted to 0.72; in [6] it was 1.15; in assay [7], 0.83. For the same molecule, the Ratio in assay [9] is 5.5; in [10], 1.5.

In the case of `CC(C)C[C@H](NC(=O)[C@H](Cc1ccccc1)NC(=O)CNC(=O)CNC(=O)[C@@H](N)Cc1ccc(O)cc1)C(=O)N[C@@H](CCCN=C(N)N)C(=O)N[C@@H](CCCN=C(N)N)C(=O)N[C@H](Cc1c[nH]c2ccccc12)C(=O)N[C@@H](CCCN=C(N)N)C(=O)N1CCC[C@@H]1C(=O)N[C@@H](CCCCN)C(=O)O`, the Ki in assay [2] turned out to be 0.049 nM; in assay [4], 5.43 nM; at Mu-type opioid receptor [11], 0.58 nM. The figures for the IC50 (in assay [3]; at Mu-type opioid receptor [8]) were 12.8 nM and 2.84 nM, respectively. Moreover, the Hill coefficient in assay [5] was found to be 0.98; in [6], 0.86; in assay [7], 1. The Ratio in assay [9] worked out at 110; in [10] it was 1.

As to `CC[C@H](C)[C@H](NC(=O)[C@H](CCCN=C(N)N)NC(=O)[C@H](CCCN=C(N)N)NC(=O)[C@H](CC(C)C)NC(=O)[C@H](Cc1ccccc1)NC(=O)CNC(=O)CNC(=O)[C@@H](N)Cc1ccc(O)cc1)C(=O)N[C@@H](CCCN=C(N)N)C(=O)N1CCC[C@@H]1C(=O)N[C@@H](CCCCN)C(=O)O`, the IC50 in assay [3] turned out to be 12.1 nM.
